Experimental data published in ChEMBL document CHEMBL4414651, “Discovery and Optimization of Salicylic Acid-Derived Sulfonamide Inhibitors of the WD Repeat-Containing Protein 5-MYC Protein-Protein Interaction” (J Med Chem, 2019).
Each block holds one molecule with its values, some of them ahead of it. The source made the active and inactive calls. The rule behind the calls is not given here.

Legend:
[1] = biological target: T1, WD repeat-containing protein 5 (Homo sapiens, UniProt P61964)
[2] = biological target: T1, WD repeat-containing protein 5; assay: Binding affinity to N-terminal FLAG-tagged human full-length WDR5 […] assessed as change in melting temperature at 10 uM by differential scanning fluorimetry
Summary of the method: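 Thermal shift (differential scanning fluorimetry) on WDR5, with compounds at 10 μM. Samples were run in triplicate, and ΔTm is the average melting-temperature shift read by fluorescence.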

[3] = biological target: T1, WD repeat-containing protein 5; assay: Binding affinity to N-terminal FLAG-tagged human full-length WDR5 expressed in HEK293T cells harboring human C-terminal HA-tagged c-MYC assessed as disruption of WDR5-c-MYC protein-protein interaction at 50 uM by SDS-PAGE based immunoblot assay; format: cell-based
[4] = biological target: T1, WD repeat-containing protein 5; assay: Binding affinity to WDR5 (unknown origin) assessed as inhibition of WDR5-MLL1 protein-protein interaction by TR-FRET assay
[5] = species: Homo sapiens; assay: Inhibition of human MLL1/WDR5/RBBP5/ASH2L/DPY30 complex assessed as reduction in histone methyl-transferase activity using H3-peptide as substrate
[6] = Apparent permeability from apical to basolateral side in MDCK cells; format: ADME, cell-based, Canis lupus familiaris; conditions: dog
[7] = biological target: T1, WD repeat-containing protein 5; assay: Binding affinity to N-terminal FLAG-tagged human full-length WDR5 expressed in HEK293T cells harboring human C-terminal HA-tagged c-MYC assessed as disruption of WDR5-RBBP5 protein-protein interaction at 50 uM by SDS-PAGE based immunoblot assay; format: cell-based
Summary of the method: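 HEK293 cells expressing FLAG-WDR5 and c-MYC-HA were kept in DMEM with 10% FBS, hygromycin B 50 μg/mL and puromycin 100 ng/mL. Lysates in Tris pH 8.0/NaCl/EDTA/1% Triton buffer were treated with compound at 50 μM or 6.25–50 μM. α-FLAG magnetic M2 beads, 2 h at 4 °C, then SDS-PAGE and α-RBBP5 immunoblot. Quantified against vehicle; at least two independent repeats.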

[8] = Protein binding in plasma (unknown origin) assessed as unbound fraction; format: ADME, cell-free
[9] = Solubility of the compound; format: physicochemical
Summary of the method: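 Kinetic solubility, measured by an outside contract lab using a standard commercial assay format.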

Structure (SMILES): O=C(O)c1cc(S(F)(F)(F)(F)F)cc(NS(=O)(=O)c2cc(Br)cc(Cl)c2O)c1O
Kd [1]: 0.031 µM
ΔTm [2]: 8.42 °C

Kd [1]: 0.385 µM
Activity [3]: Active
Structure (SMILES): CS(=O)(=O)c1cc(Cl)cc(NS(=O)(=O)c2cc(Br)cc3cccnc23)c1O

Kd [1]: 27.7 µM
Structure (SMILES): COc1ccc(Br)cc1S(=O)(=O)Nc1ccc(Cl)cc1O

Structure (SMILES): O=C(O)c1cc(S(F)(F)(F)(F)F)cc(NS(=O)(=O)c2cc(Br)ccc2O)c1O
Kd [1]: 0.047 µM
inhibition [4]: inactive

Structure (SMILES): CS(=O)(=O)c1cc(NS(=O)(=O)c2cc(Br)cc(Cl)c2O)cc(S(F)(F)(F)(F)F)c1
Kd [1]: 0.093 µM
Activity [3]: Active

Structure (SMILES): CS(=O)(=O)c1cc(C2(C#N)CCC2)cc(NS(=O)(=O)c2cc(Br)cc(Cl)c2O)c1O
Kd [1]: 0.11 µM

Structure (SMILES): CNC(=O)c1cc(C2(C#N)CCC2)cc(NS(=O)(=O)c2cc(Br)ccc2O)c1O
inhibition [5]: Active
Papp [6]: 452 nm/s
Activity [7]: Active
Kd [1]: 0.566 µM
Fu [8]: < 0.0006%
solubility [9]: > 100 µM
Activity [3]: Active

Structure (SMILES): COc1ccc(Br)cc1S(=O)(=O)Nc1cc(-c2ccccc2)ccc1O
Kd [1]: 37 µM

Structure (SMILES): CS(=O)(=O)c1cc(S(F)(F)(F)(F)F)cc(NS(=O)(=O)c2cc(Br)cc(Cl)c2O)c1O
Papp [6]: 186 nm/s
Kd [1]: 0.045 µM
Fu [8]: < 0.0003%
solubility [9]: > 100 µM

Kd [1]: 0.047 µM
Structure (SMILES): O=C(O)c1cc(S(F)(F)(F)(F)F)cc(NS(=O)(=O)c2cc(Br)cc3cccnc23)c1O

Structure (SMILES): N#CC1(c2ccc(O)c(NS(=O)(=O)c3cc(Br)ccc3O)c2)CCC1
inhibition [5]: Active
Papp [6]: 278 nm/s
Kd [1]: 0.289 µM
Fu [8]: < 0.0005%
solubility [9]: > 100 µM
ΔTm [2]: 2.63 °C

Structure (SMILES): O=S(=O)(Nc1cc(Cl)ccc1O)c1cc(Br)ccc1O
Papp [6]: 364 nm/s
Kd [1]: 1.25 µM
Fu [8]: < 0.0026%
solubility [9]: > 100 µM

Structure (SMILES): N#CC1(c2cc(NS(=O)(=O)c3cc(Br)cc(Cl)c3O)c(O)c(C(=O)O)c2)CCCCC1
Activity [7]: Active
Kd [1]: 0.038 µM
ΔTm [2]: 6.38 °C
Activity [3]: Active

Structure (SMILES): O=C(O)c1cc(NS(=O)(=O)c2cc(Br)cc(Cl)c2O)cc(S(F)(F)(F)(F)F)c1
inhibition [5]: Active
Kd [1]: 0.029 µM
inhibition [4]: inactive

Structure (SMILES): CNC(=O)c1cc(C2(C#N)CCCCC2)cc(NS(=O)(=O)c2cc(Br)ccc2O)c1O
Kd [1]: 0.779 µM
inhibition [4]: inactive

Structure (SMILES): O=S(=O)(Nc1cc(OC(F)(F)F)ccc1O)c1cc(Br)ccc1O
Kd [1]: 0.549 µM

Kd [1]: 0.272 µM
Structure (SMILES): CS(=O)(=O)c1cc(C2(C#N)CCC2)cc(NS(=O)(=O)c2cc(Br)cc3cccnc23)c1O

Kd [1]: 71 µM
Structure (SMILES): CCOc1cc(S(=O)(=O)Nc2ccccc2C(=O)O)ccc1F

Structure (SMILES): CNC(=O)c1cc(S(F)(F)(F)(F)F)cc(NS(=O)(=O)c2cc(Br)ccc2O)c1O
Kd [1]: 0.204 µM

Structure (SMILES): CS(=O)(=O)c1cc(S(F)(F)(F)(F)F)cc(NS(=O)(=O)c2cc(Br)ccc2O)c1O
Kd [1]: 0.167 µM

Structure (SMILES): N#CC1(c2cc(NS(=O)(=O)c3cc(Br)ccc3O)cc(C(=O)O)c2)CCC1
Kd [1]: 0.229 µM
inhibition [4]: inactive

Kd [1]: 0.304 µM
Activity [3]: Active
Structure (SMILES): COc1ccc(Br)cc1S(=O)(=O)Nc1cc(Cl)cc(S(C)(=O)=O)c1O

Structure (SMILES): COc1ccc(Br)cc1S(=O)(=O)Nc1ccccc1O
Kd [1]: > 40 µM

Structure (SMILES): O=C(O)c1c(O)c(NS(=O)(=O)c2cc(Br)cc(Cl)c2O)cc(C2CC2)c1F
inhibition [5]: Active
Activity [7]: Active
Kd [1]: 0.05 µM
Activity [3]: Active

Structure (SMILES): O=C(O)c1cc(OC(F)(F)F)cc(NS(=O)(=O)c2cc(Br)ccc2O)c1O
Kd [1]: 0.137 µM

inhibition [5]: Active
Structure (SMILES): COc1ccc(Br)cc1S(=O)(=O)Nc1cc(Cl)ccc1O

Structure (SMILES): CS(=O)(=O)c1cc(C2(C#N)CCC2)cc(NS(=O)(=O)c2cc(Br)ccc2O)c1O
Kd [1]: 0.349 µM

Kd [1]: 0.122 µM
Structure (SMILES): CNC(=O)c1cc(S(F)(F)(F)(F)F)cc(NS(=O)(=O)c2cc(Br)cc3cccnc23)c1O

Structure (SMILES): COc1ccc(Cl)cc1S(=O)(=O)Nc1cc(Cl)ccc1O
Kd [1]: 8.41 µM

Structure (SMILES): O=C(O)c1cc(Cl)cc(NS(=O)(=O)c2cc(Br)cc(Cl)c2O)c1O
Kd [1]: 0.163 µM
ΔTm [2]: 4.05 °C

Structure (SMILES): O=C(O)c1cc(Cl)cc(NS(=O)(=O)c2cc(Br)ccc2O)c1O
Kd [1]: 0.223 µM
ΔTm [2]: 4.05 °C

Kd [1]: 0.906 µM
Activity [3]: Active
Structure (SMILES): CNC(=O)c1cc(C2(C#N)CCC2)cc(NS(=O)(=O)c2cc(Br)ccc2OC)c1O

Structure (SMILES): CS(=O)(=O)c1cc(Cl)cc(NS(=O)(=O)c2cc(Br)ccc2O)c1
Papp [6]: 47.9 nm/s
Kd [1]: 1.88 µM
Fu [8]: 0.004%
solubility [9]: > 100 µM

Structure (SMILES): O=S(=O)(Nc1cc(S(F)(F)(F)(F)F)ccc1O)c1cc(Br)ccc1O
inhibition [5]: Active
Papp [6]: 147 nm/s
Kd [1]: 0.11 µM
solubility [9]: > 100 µM
